Results reported in ChEMBL document CHEMBL3779886, “Cassane Diterpenoids from the Pericarps of Caesalpinia bonduc” (J Nat Prod, 2016).
The source made the active and inactive calls.

How the values were obtained:
Format in all cases: functional, cell-based
SH-SY5Y [1] = assay: Neuroprotective activity against H2O2-induced toxicity in human SH-SY5Y cells assessed as cell viability at 1 to 10 uM pretreated for 2 hrs followed by H2O2 addition measured after 24 hrs by MTT assay
In short: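 High-passage SH-SY5Y cells (ATCC), 37 °C, 5% CO2. Pretreatment for 2 h with compound at 1 or 10 μM, or N-acetylcysteine 300 μM, then 100 μM H2O2 for 24 h. Viability by MTT (0.5 mg/mL final, 4 h, 37 °C), DMSO solubilization, absorbance 490 nm. Means ± SD, one-way ANOVA, p < 0.05.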

SH-SY5Y [2] = assay: Neuroprotective activity against amyloid beta(25 to 35)-induced toxicity in human SH-SY5Y cells assessed as cell viability at 1 to 10 uM pretreated for 2 hrs followed by protein addition measured after 24 hrs by MTT assay
In short: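 Cells: high-passage SH-SY5Y (ATCC), 37 °C, 5% CO2. 2 h pretreatment with compound at 1 or 10 μM, or EGCG 10 μM, then 10 μM Aβ25−35 for 24 h with compound still present. MTT at 0.5 mg/mL final for 4 h, 37 °C; DMSO dissolution; read at 490 nm. Means ± SD, one-way ANOVA, p < 0.05.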

SH-SY5Y [3] = assay: Neuroprotective activity against OGD-induced toxicity in human SH-SY5Y cells assessed as cell viability at 1 to 10 uM pretreated for 2 hrs followed by OGD induction for 1 hr measured after 24 hrs by MTT assay
In short: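 SH-SY5Y cells (high passage, ATCC) kept at 37 °C, 5% CO2. Pretreated with compound for 2 h, then OGD exposure (1 mg/mL as printed) for 1 h, followed by 24 h normal culture. Glucose-fed cells under normal conditions served as controls. MTT 0.5 mg/mL final, 4 h, 37 °C; DMSO; A490. Means ± SD, one-way ANOVA.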

Measured: Activity

COC(=O)[C@@H]1c2ccoc2C[C@H]2[C@H]1[C@@H](O)[C@H](OC(C)=O)[C@@]1(O)C(C)(C)CCC(=O)[C@]21C
inactive: all assays above

COC(=O)[C@@H]1c2ccoc2C[C@H]2[C@H]1[C@@H](OC(C)=O)[C@H](OC(C)=O)[C@@]1(O)C(C)(C)CCC[C@]21C
inactive: all assays above

CC(=O)O[C@@H]1[C@@H]2[C@H](Cc3occc3[C@@]2(C)O)[C@@]2(C)[C@@H](OC(C)=O)C[C@H](C)[C@@]3(C)O[C@@]23[C@H]1OC(C)=O
inactive: all assays above

CC(=O)O[C@@H]1[C@@H]2[C@H](Cc3occc3[C@@]2(C)O)[C@@]2(C)[C@@H](OC(C)=O)CC(C)=C(C)[C@]2(O)[C@H]1OC(C)=O
inactive: all assays above

COC(=O)[C@@H]1c2ccoc2C[C@H]2[C@H]1[C@@H](OC(C)=O)[C@H](O)[C@@]1(O)C(C)(C)CCC(=O)[C@]21C
inactive: all assays above

C=C1c2ccoc2C[C@H]2[C@H]1[C@@H](OC(C)=O)[C@H](OC(C)=O)[C@@]1(O)C(C)(C)CCC(=O)[C@]21C
inactive: all assays above

C=C1c2ccoc2C[C@H]2[C@H]1CC[C@@]1(O)C(C)(C)[C@H](OC(C)=O)[C@H](OC(C)=O)[C@H](OC(C)=O)[C@]21C
inactive: all assays above

COC(=O)[C@@H]1c2ccoc2C[C@H]2[C@H]1[C@@H](OC(C)=O)[C@H](OC(C)=O)[C@@]1(O)C(C)(C)CC[C@H](O)[C@]21C
inactive: all assays above

COC(=O)[C@@H]1c2ccoc2C[C@H]2[C@H]1[C@@H](O)[C@H](OC(C)=O)[C@@]1(O)C(C)(C)CC[C@H](O)[C@]21C
inactive: all assays above
